Reference: publication PMC11252475 (Acta Pharmaceutica Sinica. B, 2024)

Columns and labels:
NaV1.5 = NaV1.5 (Homo sapiens, UniProt Q14524); test: Cell membrane chromatography; type: binding; conditions: capacity factor k′; reflects potential cardiac toxicity; k′ < 0 labeled as 0
SD rats = test: Systemic toxicity, subcutaneous injection; type: in vivo, rat; conditions: TI = LD50/ED50, s.c.
[1] = Systemic toxicity, subcutaneous injection; type: in vivo, rat; conditions: Sprague-Dawley, rat, in vivo, sc
rats [2] = test: Sciatic nerve block model; type: in vivo, rat; conditions: 62.3 mmol/L near sciatic nerve; for motor block duration: extensor postural thrust; for duration of effective sensory blockade: hotplate test
How it was run: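 Test compound (62.3 mmol/L) was injected near the sciatic nerve. Hind limbs were tested every 30 min until back to pre-test baseline. Sensory: paw withdrawal latency on a 55 °C hotplate, timed by stopwatch. Motor: extensor postural thrust in grams on a digital balance. Recovery was 50% of baseline.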

[3] = Systemic toxicity, intravenous; conditions: ICR, mouse, in vivo
rats [4] = test: Cutaneous trunci pinprick model; type: in vivo, rat; conditions: 62.3 mmol/L
How it was run: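 Male SD rats under 1%–3% isoflurane had about 6 cm × 6 cm of back shaved, swabbed with alcohol and split into four areas. Test compound (62.3 mmol/L) was given by s.c. infiltration. Pinprick scored 1 for no response and 0 for response. Duration ran from onset to expiration, expressed as mean-score MPE. Effective block was ≥50% MPE; complete block was 100% MPE.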

rats [5] = test: CFA-induced chronic plantar inflammatory pain model; type: in vivo, rat; conditions: 62.3 mmol/L, 0.2 mL subcutaneous at swollen foot
How it was run: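 Male SD rats (6–8 weeks, 250–300 g) under 1%–3% isoflurane had CFA injected into the right foot. Test compound (62.3 mmol/L, 0.2 mL) or equal-volume saline was given s.c. at the swollen site. Electronic von Frey stimulation to the side of the foot every 10 min after onset. Anesthesia failed when the value fell to half the limb-weight-to-baseline difference or below.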

[6] = system: NaV currents in rat dorsal root ganglion (DRG) neurons; test: Whole-cell patch clamp, sodium current in DRG neurons; type: cell-based; conditions: F-11 rat/mouse fusion cell line, DRG neuron, read-out: IC50 sodium current
How it was run: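 Male rat DRG neurons (180–200 g donors) were dissociated with collagenase IV (2 mg/mL) then trypsin (10 mg/mL) for 30 min, plated on poly-L-lysine and grown in Neurobasal with FBS and B27. Whole-cell voltage clamp used 3–4 MΩ electrodes. I/V steps ran from −90 to +40 mV in 10 mV increments, 50 ms each.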

rats [7] = test: Plantar incisional pain model; type: in vivo, rat; conditions: 0.2 mL near incision
How it was run: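 Rats with a plantar incision received test compound or saline, 0.2 mL, near the incision. Local anesthesia was assessed by von Frey stimulation of the lateral sole.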

rats [8] = test: Gingival incision pain model; type: in vivo, rat
How it was run: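 Oral pain models in rats under 1%–3% isoflurane, with test compound given as local anesthetic. Food intake and body-weight change were measured on a precision balance over 24 h. Facial grooming was video-recorded for 1 h after dosing.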

Chain of NaV1.5 (Q14524 whole entry): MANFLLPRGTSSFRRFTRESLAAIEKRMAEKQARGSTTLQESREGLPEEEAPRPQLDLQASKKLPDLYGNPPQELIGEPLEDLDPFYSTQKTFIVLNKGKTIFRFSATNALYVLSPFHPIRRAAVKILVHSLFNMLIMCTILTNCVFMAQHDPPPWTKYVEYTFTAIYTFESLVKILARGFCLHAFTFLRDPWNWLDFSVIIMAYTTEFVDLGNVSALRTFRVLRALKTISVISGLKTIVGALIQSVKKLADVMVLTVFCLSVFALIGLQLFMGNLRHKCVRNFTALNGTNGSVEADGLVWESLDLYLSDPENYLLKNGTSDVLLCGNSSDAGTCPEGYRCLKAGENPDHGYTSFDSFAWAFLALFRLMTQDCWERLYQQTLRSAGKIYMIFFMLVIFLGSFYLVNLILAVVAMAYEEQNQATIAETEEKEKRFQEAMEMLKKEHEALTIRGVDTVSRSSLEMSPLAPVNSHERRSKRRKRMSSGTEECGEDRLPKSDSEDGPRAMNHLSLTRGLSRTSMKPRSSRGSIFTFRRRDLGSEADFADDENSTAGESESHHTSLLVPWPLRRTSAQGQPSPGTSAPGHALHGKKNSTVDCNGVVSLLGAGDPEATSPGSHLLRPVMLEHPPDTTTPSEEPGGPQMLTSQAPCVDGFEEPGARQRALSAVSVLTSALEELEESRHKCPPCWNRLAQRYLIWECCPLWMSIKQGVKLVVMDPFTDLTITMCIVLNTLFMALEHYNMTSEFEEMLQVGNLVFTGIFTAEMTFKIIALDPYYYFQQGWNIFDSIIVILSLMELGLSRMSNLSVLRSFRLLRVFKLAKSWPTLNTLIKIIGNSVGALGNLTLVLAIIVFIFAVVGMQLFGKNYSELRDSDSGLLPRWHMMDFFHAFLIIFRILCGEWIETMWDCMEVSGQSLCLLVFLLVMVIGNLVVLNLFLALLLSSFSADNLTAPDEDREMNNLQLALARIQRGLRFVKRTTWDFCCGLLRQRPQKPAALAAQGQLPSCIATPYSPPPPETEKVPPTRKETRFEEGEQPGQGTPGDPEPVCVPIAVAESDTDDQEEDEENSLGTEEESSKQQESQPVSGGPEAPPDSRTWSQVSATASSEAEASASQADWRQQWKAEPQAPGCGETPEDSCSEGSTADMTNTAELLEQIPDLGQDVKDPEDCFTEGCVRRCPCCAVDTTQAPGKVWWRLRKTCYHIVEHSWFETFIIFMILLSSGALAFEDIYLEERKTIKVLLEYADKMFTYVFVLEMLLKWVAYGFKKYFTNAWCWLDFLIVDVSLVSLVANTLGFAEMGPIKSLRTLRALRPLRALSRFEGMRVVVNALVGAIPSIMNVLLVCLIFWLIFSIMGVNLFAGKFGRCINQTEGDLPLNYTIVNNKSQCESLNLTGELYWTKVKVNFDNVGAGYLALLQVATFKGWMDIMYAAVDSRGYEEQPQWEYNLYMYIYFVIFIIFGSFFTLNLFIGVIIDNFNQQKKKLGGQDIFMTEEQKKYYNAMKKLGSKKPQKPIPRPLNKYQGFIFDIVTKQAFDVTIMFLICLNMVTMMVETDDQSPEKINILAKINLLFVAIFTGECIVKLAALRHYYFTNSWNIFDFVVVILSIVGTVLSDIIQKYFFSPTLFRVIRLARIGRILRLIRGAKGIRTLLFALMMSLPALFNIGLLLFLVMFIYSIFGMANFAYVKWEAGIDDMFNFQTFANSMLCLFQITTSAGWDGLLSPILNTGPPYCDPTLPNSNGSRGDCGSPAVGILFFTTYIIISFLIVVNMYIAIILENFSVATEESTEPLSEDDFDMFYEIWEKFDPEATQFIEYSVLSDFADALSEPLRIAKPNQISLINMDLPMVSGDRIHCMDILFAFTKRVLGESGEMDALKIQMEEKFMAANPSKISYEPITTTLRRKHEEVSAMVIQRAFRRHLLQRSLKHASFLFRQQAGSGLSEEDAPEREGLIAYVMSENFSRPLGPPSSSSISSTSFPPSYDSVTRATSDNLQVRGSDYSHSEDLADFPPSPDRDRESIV

Question: Which “k′ NaV1.5” value (NaV1.5) does the source give for COC(=O)c1scc(C)c1NC(=O)C(C)N(CCO)CCO (stereo not shown) [AT-25, Methyl 3-(2-(bis(2-hydroxyethyl)amino)propanamido)-4-methylthiophene-2-carboxylate] here?
Answer: Its value is 12.1.

Question: Which “k′ NaV1.5” value (NaV1.5) does the source give for COC(=O)c1scc(C)c1NC(=O)C(C)N1CCS(=O)(=O)CC1 (stereo not shown) [AT-10, Methyl 3-(2-(1,1-dioxidothiomorpholino)propanamido)-4-methylthiophene-2-carboxylate] here?
Answer: Its value is 0.

Question: With CCCCOC(=O)c1scc(C)c1NC(=O)C(C)NCCC (stereo not shown) [AT-29, Butyl 4-methyl-3-(2-(propylamino)propanamido)thiophene-2-carboxylate] as the molecule, how does the “k′ NaV1.5” value (NaV1.5) read?
Answer: The value was 35.

Question: For COC(=O)c1scc(C)c1NC(=O)C(C)N1CCSCC1 (stereo not shown) [AT-9, Methyl 4-methyl-3-(2-thiomorpholinopropanamido)thiophene-2-carboxylate], which “k′ NaV1.5” value (NaV1.5) is on record?
Answer: The value was 48.6.

Question: For COC(=O)c1scc(C)c1NC(=O)C(C)N1CCOCC1 (stereo not shown) [AT-5, Methyl 4-methyl-3-(2-morpholinopropanamido)thiophene-2-carboxylate], which “k′ NaV1.5” value (NaV1.5) is on record?
Answer: The value was 18.4.

Question: With COC(=O)c1scc(C)c1NC(=O)C(C)N1CCN(CC2CC2)CC1 (stereo not shown) [AT-14, Methyl 3-(2-(4-(cyclopropylmethyl)piperazin-1-yl)propanamido)-4-methylthiophene-2-carboxylate] as the molecule, how does the “k′ NaV1.5” value (NaV1.5) read?
Answer: The value was 22.

Question: For COC(=O)c1scc(C)c1NC(=O)C(C)NCCN1CCOCC1 (stereo not shown) [AT-26, Methyl 4-methyl-3-(2-((2-morpholinoethyl)amino)propanamido)thiophene-2-carboxylate], which “k′ NaV1.5” value (NaV1.5) is on record?
Answer: Its value is 72.4.

Question: With COC(=O)c1scc(C)c1NC(=O)C(C)N1CCN(CCO)CC1 (stereo not shown) [AT-19, Methyl 3-(2-(4-(2-hydroxyethyl)piperazin-1-yl)propanamido)-4-methylthiophene-2-carboxylate] as the molecule, how does the “k′ NaV1.5” value (NaV1.5) read?
Answer: Its value is 92.

Question: With CCCNC(C)C(=O)Nc1c(C)csc1C(=O)OC (stereo not shown) [AT, Methyl 4-methyl-3-(2-(propylamino)propanamido)thiophene-2-carboxylate, reference compound] as the molecule, how does the TI (SD rats) read?
Answer: Its TI is 125.83.

Question: What about the LD50 at 24 h [1] of the same molecule?
Answer: The LD50 at 24 h was 598 mg/kg.

Question: What about the “k′ NaV1.5” value (NaV1.5) of the same molecule?
Answer: Its value is 63.

Question: What about the motor block duration (rats [2]) of the same molecule?
Answer: Its motor block duration is 90 min.

Question: And the LD50 [3]?
Answer: Its LD50 is 38.3 mg/kg.

Question: And the subcutaneous infiltration duration (rats [4])?
Answer: Its subcutaneous infiltration duration is 120 min.

Question: And the “duration of action (anesthesia) under CFA-induced chronic inflammation” value (rats [5])?
Answer: Its value is 30 min.

Question: And the IC50 [6]?
Answer: The IC50 was 71.2 ± 3.06 µM.

Question: What about the “anesthesia result in acute inflammation model through plantar incision” value (rats [7]) of the same molecule?
Answer: The value was “underperformed”.

Question: And the face grooming frequency (rats [8])?
Answer: Its face grooming frequency is “significantly lowered”.

Question: With COC(=O)c1scc(C)c1NC(=O)C(C)N1CCN(C(C)(C)C)CC1 (stereo not shown) [AT-15, Methyl 3-(2-(4-(tert-butyl)piperazin-1-yl)propanamido)-4-methylthiophene-2-carboxylate] as the molecule, how does the “k′ NaV1.5” value (NaV1.5) read?
Answer: The value was 116.4.

Question: And the motor block duration (rats [2])?
Answer: Its motor block duration is 210 min.

Question: And the “duration of effective sensory blockade” value (rats [2])?
Answer: The value was 190 min.

Question: What about the subcutaneous infiltration duration (rats [4]) of the same molecule?
Answer: Its subcutaneous infiltration duration is 205 min.

Question: For COC(=O)c1scc(C)c1NC(=O)C(C)N1CC(C)CC(C)C1 (stereo not shown) [AT-4, Methyl 3-(2-(3,5-dimethylpiperidin-1-yl)propanamido)-4-methylthiophene-2-carboxylate], which “k′ NaV1.5” value (NaV1.5) is on record?
Answer: Its value is 71.2.

Question: For CCCN1CCN(C(C)C(=O)Nc2c(C)csc2C(=O)OC)CC1 (stereo not shown) [AT-16, Methyl 4-methyl-3-(2-(4-propylpiperazin-1-yl)propanamido)thiophene-2-carboxylate], which “k′ NaV1.5” value (NaV1.5) is on record?
Answer: The value was 42.4.

Question: With COC(=O)c1scc(C)c1NC(=O)C(C)N1CCN(C)CC1 (stereo not shown) [AT-11, Methyl 4-methyl-3-(2-(4-methylpiperazin-1-yl)propanamido)thiophene-2-carboxylate] as the molecule, how does the “k′ NaV1.5” value (NaV1.5) read?
Answer: The value was 8.

Question: What about the subcutaneous infiltration duration (rats [4]) of the same molecule?
Answer: The subcutaneous infiltration duration was 260 min.

Question: For COC(=O)c1scc(C)c1NC(=O)C(C)N1CCN(c2ccccc2)CC1 (stereo not shown) [AT-18, Methyl 4-methyl-3-(2-(4-phenylpiperazin-1-yl)propanamido)thiophene-2-carboxylate], which “k′ NaV1.5” value (NaV1.5) is on record?
Answer: Its value is 57.8.

Question: For CCCNC(C)C(=O)Nc1c(C)csc1C(=O)OCCC (stereo not shown) [AT-28, Propyl 4-methyl-3-(2-(propylamino)propanamido)thiophene-2-carboxylate], which “k′ NaV1.5” value (NaV1.5) is on record?
Answer: The value was 38.

Question: Which “k′ NaV1.5” value (NaV1.5) does the source give for COC(=O)c1scc(C)c1NC(=O)C(C)N1CCN(C(C)C)CC1 (stereo not shown) [AT-13, Methyl 3-(2-(4-isopropylpiperazin-1-yl)propanamido)-4-methylthiophene-2-carboxylate] here?
Answer: Its value is 23.2.

Question: What about the motor block duration (rats [2]) of the same molecule?
Answer: The motor block duration was 140 min.

Question: And the “duration of effective sensory blockade” value (rats [2])?
Answer: The value was 145 min.

Question: And the subcutaneous infiltration duration (rats [4])?
Answer: Its subcutaneous infiltration duration is 275 min.

Question: And the “anesthesia result in acute inflammation model through plantar incision” value (rats [7])?
Answer: Its value is “improved results”.

Question: Which “k′ NaV1.5” value (NaV1.5) does the source give for COC(=O)c1scc(C)c1NC(=O)C(C)N1CCOCC1C (stereo not shown) [AT-6, Methyl 4-methyl-3-(2-(3-methylmorpholino)propanamido)thiophene-2-carboxylate] here?
Answer: The value was 28.

Question: Which “k′ NaV1.5” value (NaV1.5) does the source give for CCC(C(=O)Nc1c(C)csc1C(=O)OC)N1CCN(C(C)C)CC1 (stereo not shown) [AT-22, Methyl 3-(2-(4-isopropylpiperazin-1-yl)butanamido)-4-methylthiophene-2-carboxylate] here?
Answer: The value was 21.4.

Question: What about the motor block duration (rats [2]) of the same molecule?
Answer: The motor block duration was 240 min.

Question: What about the “duration of effective sensory blockade” value (rats [2]) of the same molecule?
Answer: Its value is 220 min.

Question: What about the subcutaneous infiltration duration (rats [4]) of the same molecule?
Answer: The subcutaneous infiltration duration was 260 min.

Question: For CCCNC(C)C(=O)Nc1c(C)csc1C(=O)OCC(C)C (stereo not shown) [AT-30, Isobutyl 4-methyl-3-(2-(propylamino)propanamido)thiophene-2-carboxylate], which “k′ NaV1.5” value (NaV1.5) is on record?
Answer: The value was 105.4.

Question: Which “k′ NaV1.5” value (NaV1.5) does the source give for COC(=O)c1scc(C)c1NC(=O)C(C)N1CC(C)OC(C)(C)C1 (stereo not shown) [AT-8, Methyl 4-methyl-3-(2-(2,2,6-trimethylmorpholino)propanamido)thiophene-2-carboxylate] here?
Answer: Its value is 36.8.

Question: With CCCNC(C)C(=O)Nc1c(C)csc1C(=O)OCC (stereo not shown) [AT-27, Ethyl 4-methyl-3-(2-(propylamino)propanamido)thiophene-2-carboxylate] as the molecule, how does the “k′ NaV1.5” value (NaV1.5) read?
Answer: The value was 0.6.

Question: For COC(=O)c1scc(C)c1NC(=O)C(C)N1C(C)COCC1C (stereo not shown) [AT-7, Methyl 3-(2-(3,5-dimethylmorpholino)propanamido)-4-methylthiophene-2-carboxylate], which “k′ NaV1.5” value (NaV1.5) is on record?
Answer: The value was 24.

Question: With COCCN1CCN(C(C)C(=O)Nc2c(C)csc2C(=O)OC)CC1 (stereo not shown) [AT-20, Methyl 3-(2-(4-(2-methoxyethyl)piperazin-1-yl)propanamido)-4-methylthiophene-2-carboxylate] as the molecule, how does the “k′ NaV1.5” value (NaV1.5) read?
Answer: The value was 92.

Question: With COC(=O)c1scc(C)c1NC(=O)C(C)N1CCCCC1 (stereo not shown) [AT-3, Methyl 4-methyl-3-(2-(piperidin-1-yl)propanamido)thiophene-2-carboxylate] as the molecule, how does the “k′ NaV1.5” value (NaV1.5) read?
Answer: Its value is 1.1.

Question: For CCN(CCO)C(C)C(=O)Nc1c(C)csc1C(=O)OC (stereo not shown) [AT-24, Methyl 3-(2-(ethyl(2-hydroxyethyl)amino)propanamido)-4-methylthiophene-2-carboxylate], which “k′ NaV1.5” value (NaV1.5) is on record?
Answer: The value was 27.6.

Question: With COC(=O)c1scc(C)c1NC(=O)C(C)N1CCN(C)C(C)C1 (stereo not shown) [AT-2, Methyl 3-(2-(3,4-dimethylpiperazin-1-yl)propanamido)-4-methylthiophene-2-carboxylate] as the molecule, how does the “k′ NaV1.5” value (NaV1.5) read?
Answer: Its value is 92.

Question: With COCCN(CCOC)C(C)C(=O)Nc1c(C)csc1C(=O)OC (stereo not shown) [AT-23, Methyl 3-(2-(bis(2-methoxyethyl)amino)propanamido)-4-methylthiophene-2-carboxylate] as the molecule, how does the “k′ NaV1.5” value (NaV1.5) read?
Answer: Its value is 43.6.

Question: For CCN1CCN(C(C)C(=O)Nc2c(C)csc2C(=O)OC)CC1 (stereo not shown) [AT-12, Methyl 3-(2-(4-ethylpiperazin-1-yl)propanamido)-4-methylthiophene-2-carboxylate], which “k′ NaV1.5” value (NaV1.5) is on record?
Answer: The value was 1.2.

Question: With COC(=O)c1scc(C)c1NC(=O)CN1CCN(C(C)C)CC1 [AT-21, Methyl 3-(2-(4-isopropylpiperazin-1-yl)acetamido)-4-methylthiophene-2-carboxylate] as the molecule, how does the “k′ NaV1.5” value (NaV1.5) read?
Answer: The value was 5.8.

Question: And the “subcutaneous infiltration effect compared with AT” value (rats [4])?
Answer: The value was “fewer effects than AT”.

Question: Which results are given for COC(=O)c1scc(C)c1NC(=O)C(C)N1CCNCC1 (stereo not shown) [AT-1, methyl 4-methyl-3-(2-(piperazin-1-yl)propanamido)thiophene-2-carboxylate]?
Answer: k′ NaV1.5 (NaV1.5): 80.8; subcutaneous infiltration duration (rats [4]): 240 min
